What was measured:
[1] = biological target: T1, endometase (matrilysin 2, MMP-26) (Homo sapiens, UniProt Q9NRE1); experiment: active-site titration, fluorogenic peptide hydrolysis, Morrison fit; format: biochemical; conditions: 50 mM HEPES pH 7.5, 0.2 M NaCl, 10 mM CaCl2, 0.01 % Brij-35, 25 °C, 20 min preincubation
T1 sequence (Q9NRE1 90-261): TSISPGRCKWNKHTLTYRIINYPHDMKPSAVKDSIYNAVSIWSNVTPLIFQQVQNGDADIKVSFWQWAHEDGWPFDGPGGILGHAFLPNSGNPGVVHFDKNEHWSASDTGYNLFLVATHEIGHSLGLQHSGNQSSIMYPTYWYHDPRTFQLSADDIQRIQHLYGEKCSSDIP

[2] = biological target: T1, endometase (matrilysin 2, MMP-26); experiment: fluorogenic peptide hydrolysis; format: biochemical
How it was run: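 MMP-26 was refolded from urea-solubilized insoluble protein by dialysis and was partially auto-activated. Active enzyme concentration was set by GM6001 titration. Final conditions were 1 nM active enzyme, 1 μM Mca-PLGLDpa-AR-NH₂, and test compound at 0.001–9 mM in 50 mM HEPES pH 7.5, 0.2 M NaCl, 10 mM CaCl₂ at 25 °C. Fluorescence was read at ex 328/em 393 nm, with maximum signal set as 100% activity.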

Compound	active-site titration, fluorogenic peptide hydrolysis, Morrison fit [1]	IC50 [2] [µM]
CNC(=O)[C@H](Cc1c[nH]c2ccccc12)NC(=O)[C@@H](CC(=O)NO)CC(C)C [GM6001]	Titration of active MMP-26 with GM6001, a potent and broad-spectrum MMP inhibitor	
CCCCCCCCCCCCOS(=O)(=O)O [SDS]		110
CCCCCCCCCCCCCC[N+](C)(C)C [TTAB]		79

From article PMC2801054 (Analytical biochemistry, 2009)
